Bioassay records as filed in PubChem.
Rce1 inh: blocks yeast Ras-converting enzyme; Q03530; yeast membranes, quenched prenylated peptide cleavage fluorescence; calls only; actives 0.27% (n = 290,000); AID 2563;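 active means fall in fluorescence gain of 50% or more versus controls, with final raw signal at or below 3038400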;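 further: plate controls were neutral control wells for no effect and wells lacking membranes for full effect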
Myeloid diff 2: promotes myeloid progenitor differentiation. actives 1% (n = 360,000). calls only at 10 µM. AID 624256. ER-HoxA9 myeloid progenitors, lysozyme-GFP differentiation, flow cytometry;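 active means normalized GFP-positive differentiation at or above the plate's own cutoff, the solvent-only control mean plus 3 SD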;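 further: cells exposed to compound for four days before flow analysis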
Rin1-Abl PPI inh: human Rin1-Abl interaction inhibition | P00519+Q13671 | TR-FRET Rin1/Abl binding, biochemical | inhibition, % at 7.35 µM | actives 0.4% (n = 360,000) | AID 588664; in the data active means inhibition above about 5%, passing the limit was not always enough
SKN-1 inh: blocks SKN-1 activity in C. elegans; actives 0.49% (n = 360,000); C. elegans VP596 Pgst-4::GFP/RFP ratio, acrylamide-induced, 24 h; inhibition, % at 21.8 µM;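 active means interference check ratio from 0.5 to 1.5 plus GFP to RFP signal ratio inhibition reaching or exceeding a fixed threshold, cut at about 30% in these data, passing the limit was not always enough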
T cell modulator: T cell immune modulators affecting CD8 T cell-vesicle binding; 2C CD8+ T cell-vesicle binding, flow cytometry; hits give low values; response (vesicle binding), % at 7 µM; actives 0.068% (n = 330,000); AID 2052;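 active means response, share of CD8 T cells binding vesicles, and their 90th percentile fluorescence all below set limits, cut at about 80% in these data, passing the limit was not always enough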;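 further: values below 100% mean blocked vesicle binding to the CD8+ T cells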
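Material: 2C TCR transgenic mouse naive CD8+ T cells, MACS-purified. Also added: QL9-charged Drosophila Ld/ICAM-1/B7-1 vesicles. Timing: binding 1.5 h at 37 °C. Measured by: high-throughput flow cytometry with anti-B7-1 and anti-CD8 staining. Read-out: percent CD8+ FL2 mean versus row control. Controls: Unloaded micro-vesicles (low), QL9 vesicles with 0.7% DMSO (high).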
GRK2 aptamer HTS: human GRK2 inhibition via aptamer displacement. P25098. bead flow cytometry, FAM-aptamer displacement from GRK2. inhibition of aptamer binding, % at 10 µM. actives 0.59% (n = 330,000);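 active means inhibition of aptamer binding above 40%, roughly 3 SD of noise, on plates passing a quality check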;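 further: median bead fluorescence of bound FAM aptamer so fluorescent compounds give negative values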
Starred values were filed as active, the others as inactive; i = inactive; ? = inconclusive; nt = no result shown; + = active, no number. Rows were chosen to be rich in hits. Some 2.6% of all compounds tested hit in one or more screens of this group.

SMILES | Rce1 inh | Myeloid diff 2 | Rin1-Abl PPI inh | SKN-1 inh | T cell modulator | GRK2 aptamer HTS
CCOc1ccc2oc(-c3ccccc3)c(C(=O)N3CCN(C)CC3)c2c1 | i | i | -2 | 5 | 254 | 1
CCn1c(=O)c2sccc2n(Cc2ccccc2)c1=O | i | i | -5 | 1 | 364 | 0
O=C1C(=O)N(C/C=C/c2ccccc2)c2ccccc21 | + | ? | 0 | -9 | 174 | 5
COC/C=C/C1=CC2=CC(=O)C(C)(OC(=O)C3CCCC3)C(=O)C2=CO1 (centres undefined) | i | i | 3 | 36* | 561 | 4
CCCc1nnc(SCC(=O)N2CCCCC2C)n1CCOC (centres undefined) | i | i | 2 | -2 | 597 | 1
Cc1cccc(/C=C/C(=O)c2ccc(NC3=NCCCS3)cc2)c1 | i | nt | 0 | 60* | 83 | 0
COc1ccc(C(=O)CCC(C)(C)[N+](=O)[O-])cc1OC | i | i | -2 | -3 | 60* | 1
CC1(C)CC(=O)C(C=Nc2cc(C(=O)c3ccccc3)ccc2N)=C(O)C1 | i | + | 1 | 8 | 230 | 2
CCOc1ccccc1N1CCN(C(=O)/C=C/c2cccc([N+](=O)[O-])c2)CC1 | i | + | -3 | 4 | 420 | 2
Cc1cccc(COC[C@H](Cc2ccccc2)N2CCN(C(=O)c3cc(Cl)cc(Cl)c3)CCC2=O)c1 | nt | i | nt | 1 | nt | nt
O=C(Nc1ccc(OC(F)F)c(Cl)c1)c1cccc(OC(F)F)c1 | i | i | -2 | 44* | 429 | 0
Cc1ccc2nc(NC(=O)CSc3nncc(=O)n3N)sc2c1 | i | i | -1 | -5 | 108 | 0
COc1ccc(/C(N)=N/OC(=O)c2ccco2)cc1 | i | i | -1 | 51* | 28 | 0
c1ccc(CCNc2nnnn2-c2ccccc2)cc1 | i | i | -5 | 37* | 254 | 0
COCCN1C(=O)C(=O)/C(=C(/O)c2cccc(OC)c2)C1c1ccc(C)o1 (centres undefined) | i | i | 1 | -22 | 75* | 0
O=C/C(=C\Nc1ccccn1)c1nc2ccccc2o1 | i | i | -4 | 6 | 429 | 4
Cc1cccc2sc(NC(=O)Cn3cccc3)nc12 | i | + | 2 | 0 | 468 | 0
COc1ccc2cc3cc(C(=O)N4CC(C)CC(C)C4)oc3nc2c1 (centres undefined) | i | i | -6 | -6 | 210 | 3
O=C(COC(=O)c1ccc(Br)o1)Nc1ccc(S(=O)(=O)N2CCCC2)cc1 | i | i | 7 | 40* | 619 | 0
O=C(O)c1ccc(NC2(C(=O)O)CCCC2)cc1 | nt | i | 1 | 8 | nt | nt
N/C(=N\OC(=O)COc1ccc(Cl)cc1)c1cccnc1 | i | i | -2 | 37* | 218 | 1
O=C(CNc1cccc(S(=O)(=O)N2CCCC2)c1)Nc1ccc(C(F)(F)F)cc1 | i | i | 1 | 5 | 427 | 2
COc1cc(/C=N/NC(=O)c2cc3c(ccc4ccccc43)o2)cc(OC)c1O | i | i | -2 | -8 | 199 | 2
Cc1cc(C)c(C#N)c(SCCS(=O)(=O)c2ccc(C(C)(C)C)cc2)n1 | i | + | -1 | -32 | 174 | 11
CN1/C(=C\C=C2/SC(=S)NC2=O)C(C)(C)c2ccccc21 | i | + | -6 | 75 | i | 0
SMILES | Rce1 inh | Myeloid diff 2 | Rin1-Abl PPI inh | SKN-1 inh | T cell modulator | GRK2 aptamer HTS
CN(C(=O)CN1C(=O)c2ccccc2S1(=O)=O)C1CCCCC1 | nt | i | 2 | 5 | 299 | 0
O=C(Nc1ccc(Cl)c(Cl)c1)c1ccccc1 | nt | i | 4 | 43* | 524 | 0
Cc1ccc(NC(=O)c2ccc(-n3cncn3)c([N+](=O)[O-])c2)cc1F | i | i | -3 | -5 | 434 | 0
Cc1nn(C)c(NC(=O)c2ccc(Cl)cc2Cl)c1Br | i | + | -1 | 4 | 508 | 0
O=C1CSC(=S)N1Cc1ccccc1 | nt | i | -4 | 24 | nt | nt
COc1ccc(C2NC(=O)NC(C)=C2C(=O)Nc2cccc(C)c2C)cc1 (centres undefined) | i | i | -3 | 32 | 331 | 0
